From ChEMBL document CHEMBL1135705, “Correlation of the antibacterial activities of cationic peptide antibiotics and cationic steroid antibiotics” (2002) come the findings set out here.

In brackets after ≈: the same amount, converted by molar mass.

For one test, the system named is Streptococcus pyogenes. The test can be described thus: Antibacterial activity against Gram-positive bacteria-Streptococcus pyogenes (ATCC 19615). In kind it is functional.
Another test deals with Salmonella typhimurium. The test can be described thus: Antibacterial activity against Gram-negative bacteria -Salmonella Typhimurium (ATCC 14028). As to conditions: Salmonella enterica. In kind it is functional, Salmonella enterica subsp. enterica serovar Typhimurium.
The next test deals with Escherichia coli. Put plainly: Antibacterial activity against Gram-negative bacteria- Escherichia coli (ATCC 25922). In kind it is functional.
Test [1] can be described thus: Compound was evaluated for minimum hemolytic concentration. It is filed as functional. The gist of the method: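 Hemolysis was tested up to 200 µg/mL. Higher concentrations could not be used because of limited solubility.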
For another test, the system named is Staphylococcus aureus. The test can be described thus: Antibacterial activity against Gram-positive bacteria -S. aureus (ATCC 25923). In kind it is functional.

In general, MIC refers to the least concentration at which growth counts as inhibited. High values mean a less susceptible organism, low ones a more susceptible organism.

In the case of `C[C@H](CCCN(CCCN)CCCN)[C@H]1CC[C@H]2[C@@H]3[C@H](OCCCN)CC4C[C@H](OCCCN)CC[C@]4(C)[C@H]3C[C@H](OCCCN)[C@]12C` (stereo not given in full), the minimum inhibitory concentration (MIC) amounted to 3 µg/mL (≈ 4.42 µM) in the test on Streptococcus pyogenes, 25 µg/mL (≈ 36.8 µM) with Salmonella typhimurium, 6.6 µg/mL (≈ 9.72 µM) against Escherichia coli and 4.6 µg/mL (≈ 6.77 µM) with Staphylococcus aureus. This compound also registered an MHC in test [1] of over 200 µg/mL.
Take `C[C@H](CCCNCCCNCCCN)[C@H]1CC[C@H]2[C@@H]3[C@H](OCCCN)CC4C[C@H](OCCCN)CC[C@]4(C)[C@H]3C[C@H](OCCCN)[C@]12C` (stereo not given in full): the MIC was 1.6 µg/mL (≈ 2.36 µM) in the test on Streptococcus pyogenes, 12 µg/mL (≈ 17.7 µM) in the test on Salmonella typhimurium, 7.3 µg/mL (≈ 10.7 µM) against Escherichia coli and 2 µg/mL (≈ 2.95 µM) against Staphylococcus aureus. Further, in test [1], the MHC was over 200 µg/mL.
Regarding `C[C@H](CCCO)[C@H]1CC[C@H]2[C@@H]3[C@H](OCCCN)CC4C[C@H](OCCCN)CC[C@]4(C)[C@H]3C[C@H](OCCCN)[C@]12C` (stereo not given in full), the MIC in the test with Streptococcus pyogenes came out at 4.2 µg/mL (≈ 7.42 µM); against Salmonella typhimurium, 43 µg/mL (≈ 76 µM); against Escherichia coli, 36 µg/mL (≈ 63.6 µM); against Staphylococcus aureus, 2 µg/mL (≈ 3.53 µM). The compound also came in with an MHC in test [1] of 100 µg/mL.
